Measured values reported in ChEMBL document CHEMBL1137302 (J Med Chem, 2006).
Calls of active or inactive are those of the source. No cut-off for these calls is given here.

Key:
[1] = system: D(2) dopamine receptor (Mustela putorius furo); test: Agonist activity at ferret D2 receptor in HEK293 cells coexpressing Galphaqo5 by FLIPR relative to dopamine upto 10 uM
[2] = target: T1, D(4) dopamine receptor (Homo sapiens, UniProt P21917); test: (§1) Agonist activity at human D4.4 receptor in HEK293 cells coexpressing G-alpha-qo5 by FLIPR; type: functional, cell-based
T1 sequence (P21917 whole entry): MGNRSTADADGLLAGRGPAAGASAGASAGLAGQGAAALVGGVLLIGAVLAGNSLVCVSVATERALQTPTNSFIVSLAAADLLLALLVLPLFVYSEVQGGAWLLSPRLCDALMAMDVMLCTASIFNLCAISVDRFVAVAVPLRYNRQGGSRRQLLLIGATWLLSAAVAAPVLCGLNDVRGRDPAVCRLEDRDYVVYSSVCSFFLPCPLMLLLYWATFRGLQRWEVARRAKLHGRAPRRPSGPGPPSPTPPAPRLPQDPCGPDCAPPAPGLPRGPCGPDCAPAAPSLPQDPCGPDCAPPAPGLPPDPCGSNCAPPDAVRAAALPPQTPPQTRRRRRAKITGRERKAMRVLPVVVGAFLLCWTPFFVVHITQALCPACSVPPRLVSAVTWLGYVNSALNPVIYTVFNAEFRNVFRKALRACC

[3] = target: T2, D(4) dopamine receptor (Homo sapiens) (UniProt P21917); test: Activity at human D4.4 receptor in HEK293 cells co-expressing Galphaqo5 by FLIPR; type: functional, cell-based
T2 sequence (whole entry): T1 sequence (P21917 whole entry)

[4] = target: T3, D(2) dopamine receptor (Homo sapiens, UniProt P14416); test: Agonist activity at human D2 receptor in HEK293 cells coexpressing G-alpha-qo5 by FLIPR relative to dopamine upto 10 uM; type: functional, cell-based
T3 sequence (P14416 whole entry): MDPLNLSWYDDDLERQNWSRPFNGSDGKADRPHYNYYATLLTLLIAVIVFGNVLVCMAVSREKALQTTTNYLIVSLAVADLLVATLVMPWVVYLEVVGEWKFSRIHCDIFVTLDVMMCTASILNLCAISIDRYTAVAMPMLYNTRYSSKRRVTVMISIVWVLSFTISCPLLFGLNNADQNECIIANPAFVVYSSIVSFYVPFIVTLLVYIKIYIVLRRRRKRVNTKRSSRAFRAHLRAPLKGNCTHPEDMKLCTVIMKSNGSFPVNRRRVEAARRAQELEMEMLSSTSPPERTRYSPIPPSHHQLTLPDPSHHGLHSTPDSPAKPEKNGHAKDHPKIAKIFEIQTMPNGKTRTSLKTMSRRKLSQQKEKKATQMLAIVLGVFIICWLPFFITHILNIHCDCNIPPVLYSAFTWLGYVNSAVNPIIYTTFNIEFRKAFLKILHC
Procedure, shortened: (§2)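 Ca2+ flux by FLIPR in HEK cells cotransfected with the D2 receptor (human, ferret or rat) plus chimeric G protein Gqo5.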

[5] = target: T4, D(4) dopamine receptor (Rattus norvegicus, UniProt P30729); test: Agonist activity at rat D4 receptor in HEK293 cells coexpressing G-alpha-qo5 by FLIPR; type: functional, cell-based
T4 sequence (P30729 whole entry): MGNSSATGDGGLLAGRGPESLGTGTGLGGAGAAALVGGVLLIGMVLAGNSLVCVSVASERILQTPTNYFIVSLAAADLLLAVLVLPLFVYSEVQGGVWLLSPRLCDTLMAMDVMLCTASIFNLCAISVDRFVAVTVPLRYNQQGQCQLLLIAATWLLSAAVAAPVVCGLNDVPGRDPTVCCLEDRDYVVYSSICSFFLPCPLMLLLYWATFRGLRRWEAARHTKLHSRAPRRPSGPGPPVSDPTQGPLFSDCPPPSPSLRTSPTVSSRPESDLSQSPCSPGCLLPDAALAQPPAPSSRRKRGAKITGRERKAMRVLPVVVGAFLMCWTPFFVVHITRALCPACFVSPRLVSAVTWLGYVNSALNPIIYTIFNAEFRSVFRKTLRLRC

[6] = organism: Mustela putorius furo; test: Induction of nausea in ferret; type: functional, organism-based
[7] = Bioavailability in Sprague-Dawley rat at 1 mg/kg, po; type: ADME, organism-based; settings: in vivo
Procedure, shortened: (§3)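 Single 1 mg/kg dose given iv, sc or orally to Sprague-Dawley rats, dogs and monkeys; plasma concentrations followed over time (mean ± SEM, n = 3). Cmax, AUC, half-life, clearance and bioavailability calculated from the curves.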

[8] = target: D(3) dopamine receptor (Homo sapiens) (UniProt P35462); test: Agonist activity at human D3 receptor in HEK293 cells coexpressing G-alpha-qo5 by FLIPR upto 10 uM; type: functional, cell-based
D(3) dopamine receptor (Homo sapiens), sequence (P35462 whole entry): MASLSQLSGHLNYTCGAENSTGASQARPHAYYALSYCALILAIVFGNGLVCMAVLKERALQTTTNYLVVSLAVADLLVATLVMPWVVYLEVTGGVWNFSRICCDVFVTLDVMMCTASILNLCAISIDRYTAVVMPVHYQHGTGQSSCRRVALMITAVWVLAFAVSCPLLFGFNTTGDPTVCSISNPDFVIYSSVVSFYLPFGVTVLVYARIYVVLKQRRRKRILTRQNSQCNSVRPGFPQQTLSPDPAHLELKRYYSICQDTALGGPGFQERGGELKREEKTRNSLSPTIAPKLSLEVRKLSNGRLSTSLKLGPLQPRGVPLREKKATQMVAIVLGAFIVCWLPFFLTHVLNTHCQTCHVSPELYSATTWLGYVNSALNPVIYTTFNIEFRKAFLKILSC

[9] = system: Rattus norvegicus; test: Proerectile activity in rat measured as incidence of penile erection at 0.03 umol/kg, sc; type: functional
Procedure, shortened: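 Conscious male rats dosed subcutaneously. Penile erection incidence scored over 60 min after injection; values are % ± SEM, with significance tested against control.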

[10] = target: D(2) dopamine receptor (Rattus norvegicus) (UniProt P61169); test: Agonist activity at rat D2 receptor in HEK293 cells coexpressing G-alpha-qo5 by FLIPR relative to dopamine upto 10 uM; type: functional, cell-based
D(2) dopamine receptor (Rattus norvegicus), sequence (P61169 whole entry): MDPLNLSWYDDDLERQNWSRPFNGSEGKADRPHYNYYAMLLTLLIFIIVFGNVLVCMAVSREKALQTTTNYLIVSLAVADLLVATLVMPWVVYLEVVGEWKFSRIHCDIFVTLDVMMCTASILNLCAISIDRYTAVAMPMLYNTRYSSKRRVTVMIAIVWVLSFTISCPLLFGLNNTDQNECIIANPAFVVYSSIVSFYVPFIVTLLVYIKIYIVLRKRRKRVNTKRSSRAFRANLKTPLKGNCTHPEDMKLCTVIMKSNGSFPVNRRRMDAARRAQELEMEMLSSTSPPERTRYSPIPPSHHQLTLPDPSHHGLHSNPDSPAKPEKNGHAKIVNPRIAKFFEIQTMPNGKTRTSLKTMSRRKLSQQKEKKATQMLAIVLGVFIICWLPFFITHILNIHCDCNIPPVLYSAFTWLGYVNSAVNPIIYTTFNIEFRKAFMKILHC
Procedure, shortened: as §2

[11] = target: T3, D(2) dopamine receptor; test: Displacement of [125I]7-OH-PIPAT from human D2L receptor expressed in HEK293 cell membrane; type: cell membranes
[12] = target: T5, D(4) dopamine receptor (Rattus norvegicus) (UniProt P30729); test: Agonist activity at rat D4 receptor in HEK293 cells co-expressing Galphaqo5 by FLIPR relative to dopamine; type: functional, cell-based
T5 sequence (whole entry): T4 sequence (P30729 whole entry)

[13] = target: T3, D(2) dopamine receptor; test: Binding affinity to human D2S receptor
[14] = target: T1, D(4) dopamine receptor; test: Displacement of [3H]A369508 from human D4 receptor expressed in HEK293 cell membrane; type: cell membranes
[15] = organism: Mustela putorius furo; test: Induction of emesis in ferret; type: functional, organism-based
[16] = target: T2, D(4) dopamine receptor (Homo sapiens); test: Agonist activity at human D4.4 receptor in HEK293 cells coexpressing G-alpha-qo5 by FLIPR with relative to dopamine upto 10 uM; type: functional, cell-based
[17] = target: cGMP-dependent 3',5'-cyclic phosphodiesterase (Homo sapiens) (UniProt O00408); test: Activity at PDE2 at 10 uM
cGMP-dependent 3',5'-cyclic phosphodiesterase (Homo sapiens), sequence (O00408 whole entry): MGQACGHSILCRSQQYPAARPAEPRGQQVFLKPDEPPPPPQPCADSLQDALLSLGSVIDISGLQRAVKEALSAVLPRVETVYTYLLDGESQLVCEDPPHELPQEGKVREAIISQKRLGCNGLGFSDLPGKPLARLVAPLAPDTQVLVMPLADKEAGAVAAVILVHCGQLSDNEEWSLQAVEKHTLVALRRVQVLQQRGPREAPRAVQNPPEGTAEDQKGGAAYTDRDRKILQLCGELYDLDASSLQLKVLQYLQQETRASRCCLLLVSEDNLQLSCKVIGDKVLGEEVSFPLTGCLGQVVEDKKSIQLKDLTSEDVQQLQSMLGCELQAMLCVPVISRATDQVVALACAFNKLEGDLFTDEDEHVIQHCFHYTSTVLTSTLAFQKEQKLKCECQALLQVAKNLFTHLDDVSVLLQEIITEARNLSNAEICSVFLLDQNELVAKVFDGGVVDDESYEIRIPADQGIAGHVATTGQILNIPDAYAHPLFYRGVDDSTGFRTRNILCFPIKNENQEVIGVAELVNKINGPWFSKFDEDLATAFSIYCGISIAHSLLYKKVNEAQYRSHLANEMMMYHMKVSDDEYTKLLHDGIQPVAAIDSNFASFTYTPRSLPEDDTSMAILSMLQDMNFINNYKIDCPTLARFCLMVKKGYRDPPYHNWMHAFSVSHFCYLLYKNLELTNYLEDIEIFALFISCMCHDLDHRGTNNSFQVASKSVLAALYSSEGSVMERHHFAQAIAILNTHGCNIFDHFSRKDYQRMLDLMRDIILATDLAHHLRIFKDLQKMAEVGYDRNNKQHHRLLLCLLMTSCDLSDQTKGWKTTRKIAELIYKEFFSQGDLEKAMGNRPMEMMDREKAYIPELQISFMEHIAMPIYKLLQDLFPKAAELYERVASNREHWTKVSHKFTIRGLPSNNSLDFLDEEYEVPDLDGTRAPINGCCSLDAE
Procedure, shortened: (§4)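 Broad selectivity panel (over 70 receptors, ion channels and neuronal receptors, PDE1-6 included) run at a single 10 µM concentration.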

[18] = target: Phosphodiesterase 6 (Homo sapiens) (UniProt Q13956+P18545+P35913+O43924+P16499+P51160); test: Activity at PDE6 at 10 uM; type: protein assay
Procedure, shortened: as §4

[19] = target: Phosphodiesterase 4 (Homo sapiens) (UniProt P27815+Q08499+Q07343+Q08493); test: Activity at PDE4 at 10 uM; type: protein assay
Procedure, shortened: as §4

[20] = target: Phosphodiesterase 3 (Homo sapiens) (UniProt Q14432+Q13370); test: Activity at PDE3 at 10 uM; type: protein assay
Procedure, shortened: as §4

[21] = Half life in Sprague-Dawley rat at 1 mg/kg, po; type: ADME, organism-based; set-up: dose 1 mg/kg, route oral; settings: in vivo
Procedure, shortened: as §3

[22] = target: cGMP-specific 3',5'-cyclic phosphodiesterase (Homo sapiens) (UniProt O76074); test: Activity at PDE5 at 10 uM
Procedure, shortened: as §4

[23] = target: hERG (Homo sapiens, UniProt Q12809); test: Blockade of current at hERG expressed in HEK293 cells at 3 ug/mL; type: cell-based; settings: HEK293 cells that express hERG
hERG, sequence (Q12809 whole entry): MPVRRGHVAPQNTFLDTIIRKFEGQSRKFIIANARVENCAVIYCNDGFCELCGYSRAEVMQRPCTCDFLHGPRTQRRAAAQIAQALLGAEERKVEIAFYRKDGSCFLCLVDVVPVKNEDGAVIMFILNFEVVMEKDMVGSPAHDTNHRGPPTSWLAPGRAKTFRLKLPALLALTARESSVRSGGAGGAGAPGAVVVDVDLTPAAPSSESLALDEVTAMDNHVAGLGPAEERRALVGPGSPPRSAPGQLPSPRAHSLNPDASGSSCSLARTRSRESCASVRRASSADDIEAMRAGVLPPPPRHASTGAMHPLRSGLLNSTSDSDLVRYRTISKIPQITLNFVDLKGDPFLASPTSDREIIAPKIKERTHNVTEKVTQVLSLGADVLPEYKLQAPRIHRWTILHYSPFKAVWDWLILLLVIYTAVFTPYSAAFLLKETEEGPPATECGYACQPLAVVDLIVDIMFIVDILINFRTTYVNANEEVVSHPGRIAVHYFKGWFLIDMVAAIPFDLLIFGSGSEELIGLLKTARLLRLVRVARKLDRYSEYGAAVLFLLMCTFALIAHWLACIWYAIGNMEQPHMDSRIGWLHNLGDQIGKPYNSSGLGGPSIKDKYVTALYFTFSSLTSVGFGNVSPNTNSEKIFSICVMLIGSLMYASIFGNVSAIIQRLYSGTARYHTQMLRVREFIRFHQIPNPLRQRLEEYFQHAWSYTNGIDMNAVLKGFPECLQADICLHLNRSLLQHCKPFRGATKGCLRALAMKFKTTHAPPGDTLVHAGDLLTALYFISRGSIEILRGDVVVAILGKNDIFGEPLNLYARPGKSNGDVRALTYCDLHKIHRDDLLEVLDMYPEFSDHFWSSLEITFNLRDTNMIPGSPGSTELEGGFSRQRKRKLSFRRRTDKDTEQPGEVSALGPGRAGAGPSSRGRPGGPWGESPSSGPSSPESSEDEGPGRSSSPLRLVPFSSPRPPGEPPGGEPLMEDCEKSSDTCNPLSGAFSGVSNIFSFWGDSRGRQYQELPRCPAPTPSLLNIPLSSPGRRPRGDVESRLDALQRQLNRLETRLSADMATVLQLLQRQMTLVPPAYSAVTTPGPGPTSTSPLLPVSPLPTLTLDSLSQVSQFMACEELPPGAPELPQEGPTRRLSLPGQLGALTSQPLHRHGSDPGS
Procedure, shortened: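 hERG stably expressed in HEK293 cells; whole-cell voltage clamp. Pipette: K aspartate/KCl/EGTA/MgATP, pH 7.3. Bath: NaCl-based HEPES, pH 7.4. Compound dissolved in DMSO (≤0.1%), one concentration per cell. Steps to -25 to +50 mV for 3 s, then -50 mV for 4 s, from -80 mV every 15 s; tail current measured against DMSO vehicle.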

[24] = Half life in Sprague-Dawley rat at 1 mg/kg, sc; type: ADME, organism-based; set-up: dose 1 mg/kg, route subcutaneous; settings: in vivo
Procedure, shortened: as §3

[25] = target: Phosphodiesterase 1 (Homo sapiens) (UniProt P54750+Q01064+Q14123); test: Activity at PDE1 at 10 uM; type: protein assay
Procedure, shortened: as §4

[26] = Oral bioavailability in dog; type: ADME, organism-based, Canis lupus familiaris; settings: in vivo
Procedure, shortened: as §3

[27] = system: Rattus norvegicus; test: Proerectile activity in rat measured as incidence of penile erection at 0.3 umol/kg, sc; type: functional
Procedure, shortened: (§5)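 Conscious male rats were given a single subcutaneous injection and observed for penile erections over the following 60 min. The read-out was the incidence of erections, expressed as % of animals ± SEM (n = 12–32 animals per group), with significance tested against controls. The value is the maximal incidence at the maximally effective dose.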

[28] = Oral bioavailability in monkey; type: ADME, organism-based, Macaca mulatta; settings: rhesus monkey, in vivo
Procedure, shortened: as §3

[29] = Oral bioavailability in rat; type: ADME, organism-based; settings: in vivo
Procedure, shortened: as §3

[30] = Effect on canine cardiac Purkinje fiber repolarization measured as prolongation of action potential duration at 1.6 ug/mL; type: functional, Canis lupus familiaris
Procedure, shortened: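 Canine Purkinje fibres impaled with 3 M KCl microelectrodes after at least 30 min equilibration under stimulation. Bath: 131 mM NaCl, 18 mM NaHCO3, 4 mM KCl, 2 mM CaCl2. Baseline APD90 recorded at BCL 2 s, 800 and 400 ms. Each fibre then received two ascending concentrations, each with 25 min equilibration and re-recording at all three rates.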

[31] = Bioavailability in Sprague-Dawley rat at 1 mg/kg, sc; type: ADME, organism-based; settings: in vivo
Procedure, shortened: as §3

[32] = target: T1, D(4) dopamine receptor; test: Displacement of [3H]spiperone from human D4 receptor expressed in HEK293 cell membrane; type: cell membranes
[33] = target: T3, D(2) dopamine receptor; test: Binding affinity at human D2L receptor by displacement of [125I]-7-OH-PIPAT in membranes
[34] = target: T3, D(2) dopamine receptor; test: Agonist activity at human D2 receptor in HEK293 cells coexpressing G-alpha-qo5 by FLIPR; type: functional, cell-based
[35] = Agonist activity at ferret D4 receptor in HEK293 cells coexpressing G-alpha-qo5 by FLIPR relative to dopamine; type: functional, Mustela putorius furo
[36] = system: Rattus norvegicus; test: Proerectile activity in rat measured as incidence of penile erection at 0.1 umol/kg, sc; type: functional
Procedure, shortened: as §5

[37] = Agonist activity at ferret D4 receptor in HEK293 cells coexpressing G-alpha-qo5 by FLIPR; type: functional, cell-based, Mustela putorius furo; settings: Mustela putorius
Procedure, shortened: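 HEK cells cotransfected with ferret D4 receptor and chimeric G protein Gqo5, with receptor activation read as a calcium flux signal on FLIPR. EC50 is the concentration giving half-maximal activation.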

[38] = target: T2, D(4) dopamine receptor (Homo sapiens); test: as §1; type: functional, cell-based
[39] = target: T2, D(4) dopamine receptor (Homo sapiens); test: Agonist activity at human D4.4 receptor in HEK293 cells coexpressing G-alpha-qo5 by FLIPR upto 10 uM; type: functional, cell-based

Row | Compound | EC50 [2] | Activity [4] | EC50 [5] | bioavailability [7] | Activity [8] | Activity [10] | Ki [11] | Efficacy [12] | Ki [13] | Ki [14] | Activity [6] | Activity [15] | also measured
1 | Cc1cc(F)ccc1NC(=O)CN1CCC(c2cccc[n+]2[O-])CC1 | 60 nM | inactive | 100 nM | 7% | inactive | inactive | > 10000 nM | 76% | > 10000 nM | 405 nM | inactive | inactive | Activity [1]: inactive; Activity ([3]; filed as agonist): Agonist; Activity [9]: 67%
2 | O=C(NCN1CCC(c2cccc[n+]2[O-])CC1)c1cccs1 | – | – | – | – | – | – | – | – | – | – | – | – | Activity [16]: inactive
3 | Cc1cccc(NC(=O)CN2CCC(c3cccc[n+]3[O-])CC2)c1 | 32 nM | inactive | 57 nM | 11% | inactive | inactive | > 10000 nM | 80% | > 10000 nM | 294 nM | inactive | inactive | Activity ([3]; filed as agonist): Agonist; Activity [17]: inactive; Activity [18]: inactive; Activity [19]: inactive; Activity [20]: inactive; half-life [21]: 18 min; Activity [22]: inactive; inhibition at 3 ug/mL [23]: 44.8%; half-life [24]: 30 min; Activity [25]: inactive; bioavailability [26]: 70%; Activity [27]: 75%; bioavailability [28]: 28%; bioavailability [29]: 11%; Activity [30]: 12%; bioavailability [31]: 61%
4 | Oc1ccc(N2CCN(Cc3nc4ccccc4[nH]3)CC2)nc1 | 2.4 nM | inactive | 13.7 nM | – | inactive | inactive | > 10000 nM | 66% | > 10000 nM | 17 nM | inactive | inactive | Activity [1]: inactive; Activity ([3]; filed as partial agonist): Partial agonist; Efficacy [35]: 48%; Activity [36]: 60%; EC50 [37]: 5 nM

Further lines, with some results ahead:

Row | EC50 [2] | Activity [4] | EC50 [5] | bioavailability [7] | Activity [8] | Activity [10] | Ki [11] | Efficacy [12] | Ki [13] | Ki [14] | Compound | Activity [6] | Activity [15] | also measured
5 | 9 nM | – | – | 2% | – | – | 3500 nM | – | – | – | Cc1cccc(C(=O)NCN2CCC(c3ccccn3)CC2)c1 | – | – | Ki [32]: 32 nM; Activity [9]: 83%; half-life [24]: 36 min; Ki [33]: 3500 nM; bioavailability [31]: 76%
6 | 206 nM | – | – | – | – | – | 27 nM | – | – | 1.3 nM | COc1ccccc1C1CCN(CNC(=O)c2cccc(C)c2)CC1 | – | – | Activity ([3]; filed as partial agonist): Partial agonist; EC50 [34]: > 10000 nM
7 | – | – | – | – | – | – | 235 nM | – | – | – | Cc1cccc(C(=O)NCN2CCC(c3ccccc3)CC2)c1 | – | – | Efficacy [38]: 17%; Activity [39]: inactive
